# ABCB6 inh MLPCN – blocks the human ABCB6 transporter. fluorescence ratio to DMSO, % at 10 µM. Q9NP58. K562-ABCB6 porphyrin accumulation, flow cytometry, 1 h; hits give low values. 360,000 compounds, 0.19% hits;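 active = fluorescence ratio to DMSO below 75%, the collection mean minus 3 SD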;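 note: signal is porphyrin accumulated inside mitochondria; 100% equals median channel fluorescence of DMSO control wells; lower ratio means ABCB6 inhibition with less porphyrin fluorescence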
# TNAP inh noacc – inhibitors of human TNAP without phosphate acceptor. P05186. purified TNAP, CDP-star luminescence, 30 min. inhibition, % at 20 µM. 200,000 compounds, 0.26% hits;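 active = tissue-nonspecific alkaline phosphatase inhibition above about 50% at 20 µM in the single-dose screen, limit read from the data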;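 note: 0% = DMSO negative control and 100% = EDTA positive control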
# TNAP act hiacc – increases human TNAP activity under high phosphate acceptor concentration; P05186; purified TNAP, CDP-star luminescence, 1 M DEA, 30 min; hits give high values; 0 = EDTA background, 1 = DMSO-only activity; activation factor at 20 µM; 200,000 tested, under 10 active; AID 1136;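 active = activation factor at least 2 at 20 µM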
#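 Dosing: 20 µM single point. System: human TNAP. Amount: TNAP 1/800 final. Incubation: 30 min, room temperature. Read-out: TNAP activation factor scaled between EDTA and DMSO control wells. Signal: luminescence from CDP-star hydrolysis. Medium: 1 M DEA, pH 9.8, Mg2+, Zn2+. Control set: EDTA negative control, DMSO positive control.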
# CHT inh – inhibitors of human choline transporter CHT | AID 488975 | CHT-expressing cells, membrane potential dye, choline response; hits give low values | B-score at 10 µM | 310,000 compounds, 0.86% hits;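 active = B-score over 3 SD under the library average, and starting fluorescence ratio not unusually high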;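 note: choline stimulus applied at its EC90 after an EC20 pre-addition; B-score computed on integrated fluorescence ratio after choline addition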
# Target sequence (Q9GZV3 whole entry, looked up): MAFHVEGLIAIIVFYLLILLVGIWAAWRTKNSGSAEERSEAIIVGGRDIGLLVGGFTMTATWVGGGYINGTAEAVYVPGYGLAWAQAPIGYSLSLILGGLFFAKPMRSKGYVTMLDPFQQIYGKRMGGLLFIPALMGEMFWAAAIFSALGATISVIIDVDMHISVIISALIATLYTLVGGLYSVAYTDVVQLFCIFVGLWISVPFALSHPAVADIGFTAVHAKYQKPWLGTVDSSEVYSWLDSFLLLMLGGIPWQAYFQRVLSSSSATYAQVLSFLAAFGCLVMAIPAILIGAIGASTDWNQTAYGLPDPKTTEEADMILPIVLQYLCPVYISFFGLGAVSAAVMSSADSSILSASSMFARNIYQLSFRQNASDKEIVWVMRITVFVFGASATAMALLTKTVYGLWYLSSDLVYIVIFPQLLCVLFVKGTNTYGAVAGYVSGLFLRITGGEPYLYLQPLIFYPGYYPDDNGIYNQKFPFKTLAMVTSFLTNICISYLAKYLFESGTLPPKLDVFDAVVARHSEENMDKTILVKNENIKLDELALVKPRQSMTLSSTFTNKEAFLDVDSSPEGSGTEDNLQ
# CHT PAM – allosterically activates the human high affinity choline transporter | Q9GZV3 | CHT-expressing cells, membrane potential dye, choline EC20; hits give high values; LV-AA mutant CHT in HEK293 cells | B-score at 10 µM | 310,000 compounds, 0.49% hits | AID 488977;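 active = initial fluorescence not abnormally high and integrated response B-score, plate-corrected, over 3 SD above library mean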
# TNAP inh hiacc – inhibitors of human TNAP at high phosphate acceptor concentration; purified TNAP, CDP-star luminescence, 1 M DEA; 200,000 compounds, 0.03% hits; inhibition, % at 20 µM; AID 1135; P05186;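 active = over 50% inhibition of tissue-nonspecific alkaline phosphatase at 20 µM in the single-dose screen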;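 note: plate controls were DMSO wells for no effect and EDTA-quenched wells as full inhibition for full effect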
# CHT act confirm – human CHT activation, confirmatory screen; 2,500 compounds, 91% hits; activation, % at 10 µM; CHT-expressing cells, membrane potential dye fluorescence (FDSS); % of choline EC20–EC90 response window; HEK293 expressing CHT LV-AA mutant; choline added at its EC20; shares compounds with CHT PAM;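 active = primary screen active, with duplicate mean activation above negative control mean plus 3 SD, cut at about 11% in these data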
# HEK293 MP dye – CHT activator counter-screen hit in parental HEK293 cells | shares compounds with CHT PAM | 2,500 compounds, 62% hits | ratio readout change at 10 µM, hits read low | membrane potential dye fluorescence (FDSS); measured after EC20 choline addition;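 active = duplicate-averaged ratio beyond 3 SD from buffer wells, up or down, though filed actives are nearly all decreases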
# Numbers without * were called inactive; i = inactive; . = no result shown. The list is not random: actives were taken first. Their share in the collection is about 1.4%.
SMILES,ABCB6 inh MLPCN,TNAP inh noacc,TNAP act hiacc,CHT inh,CHT PAM,TNAP inh hiacc,CHT act confirm,HEK293 MP dye
CC1(C)CC(N2CCCC2)=CC(=[N+]2CCCC2)C1,102.0,2.9,1,i,8.59*,1.3,57.9*,-33.5*
O=C(CCC1CCCN(Cc2ccc3c(c2)CCO3)C1)NCc1ccc(F)c(F)c1 (configuration not stated),104.0,-3.0,1,i,i,0.1,.,.
CN(Cc1cccc2ccccc12)C(=O)c1cc(COc2c(F)cccc2F)on1,100.0,-9.1,1.1,i,i,-8.1,40.1*,i
COCCNC(=O)c1cc(S(=O)(=O)N2CCOCC2)ccc1SCc1cccc(OC)c1OC,99.0,-7.8,1.1,i,i,-6.9,.,.
O=C(Nc1cccc(S(=O)(=O)NC2=NCCCCC2)c1)C1COc2ccccc2O1 (configuration not stated),93.0,-5.3,1.1,i,i,-6.0,.,.
CC1=Nc2cccc3cccc(c23)N1,99.0,5.0,1,i,i,1.9,33.2*,-38.9*
COc1ccc(N(CC(=O)NCCC2=CCCCC2)S(=O)(=O)c2ccc(C)cc2)cc1,.,-1.7,1,i,i,-1.0,.,.
CCN1CCN(c2cc(C)c3cc(NC(=S)NCc4cccs4)ccc3n2)CC1,100.0,-8.5,1,i,i,-1.8,21.3*,-40.8*
CCOC(=O)C1CCN(c2nc(-c3ccccc3)nc3c2oc2ccccc23)CC1,117.0,-6.5,1,i,i,-1.2,.,.
COc1ccc(C)cc1-n1nnnc1SCc1nc(N)nc(N(C)C)n1,94.0,.,.,.,.,.,.,.
CCCCCCCCCCSc1n[nH]c(NC(C)=O)n1,101.0,-73.8,1,i,i,1.5,.,.
Fc1ccc(C(CCNCc2ccccn2)c2ccc(Cl)cc2)cc1 (configuration not stated),99.0,.,.,i,i,.,16.4*,i
Cc1cc(N2CCN(C)CC2)nc2ccc(NC(=O)c3ccc(Br)o3)cc12,89.0,-5.3,1,i,i,-2.8,43.7*,-29.6*
CCOC(=O)c1cnn(-c2sc(C(=O)OCC)c(C)c2C(=O)OCC)c1N,100.0,.,.,i,6.56*,.,-3.1,i
COc1cc(C#N)c(NC(=S)N2CCN(C(=O)c3ccco3)CC2)cc1OC,99.0,.,.,.,.,.,.,.
O=C(C1CCN(S(=O)(=O)c2cnc[nH]2)CC1)N(CCc1ccccc1)Cc1ccccc1,110.0,-11.8,1,i,i,0.3,.,.
OCC[C@@H]1C[C@@H](O)[C@H](O)[C@@]2(OCCc3ccccc32)O1,103.0,.,.,i,i,.,.,.
Cc1ccc2nc(C)cc(NCCO)c2c1,96.0,-11.3,1,i,8.72*,-2.9,53.4*,-66.6*
Cc1ccc(C(=O)C[n+]2ccccc2)cc1,100.0,.,.,i,i,.,.,.
COc1cccc(CNC(=O)C2CCCN(C(=O)c3ccc(Cl)cc3)C2)c1 (configuration not stated),93.0,.,.,.,.,.,.,.
COC(=O)/C(C#N)=C/c1c(N2CCN(C)CC2)nc2ccccn2c1=O,100.0,.,.,i,7.3*,.,47.9*,-55.6*
O=C(O)C(Cc1ccccc1)NS(=O)(=O)c1ccc(Cl)cc1 (configuration not stated),98.0,.,.,i,i,.,.,.
CN(C)c1ccc2c3c(ccc(N(C)C)c13)C(=O)OC2,99.0,.,.,i,7.27*,.,80.2*,-96.5*
Nc1cc(N)nc(SCC(=O)NC(=O)NC2CCCC2)n1,102.0,.,.,.,.,.,.,.
O=C(O)c1ccc(-c2sc(Nc3ccccc3)n[n+]2-c2ccccc2)cc1,99.0,.,.,i,i,.,.,.
SMILES,ABCB6 inh MLPCN,TNAP inh noacc,TNAP act hiacc,CHT inh,CHT PAM,TNAP inh hiacc,CHT act confirm,HEK293 MP dye
S=C1NC2CCCCC2N1 (configuration not stated),97.0,-8.4,1,i,i,0.4,.,.
Cc1cc(OCC(=O)NC2CC(C)(C)NC(C)(C)C2)c2c(C)c(C)c(=O)oc2c1,103.0,.,.,i,9.21*,.,49.0*,-47.7*
CN(Cc1ccccc1)c1nc2c(c(=O)n(C)c(=O)n2C)n1CCCc1ccccc1,86.0,-12.9,1.1,i,8.67*,-5.3,25.4*,i
CN1CCN(c2nc3c(c(=O)n(C)c(=O)n3C)n2CCSc2nc3ccccc3s2)CC1,100.0,-7.7,1,i,7.35*,-4.9,65.5*,-46.2*
CC(=O)Oc1c(S(=O)(=O)c2ccccc2)c(C)nn1C(C)(C)C,91.0,-11.2,1,i,i,-1.5,.,.
COc1cc(-c2nc3cccc(C)n3c2NCC2CCCO2)ccc1O (configuration not stated),94.0,-9.3,1,i,6.74*,-4.6,35.9*,-40.4*
C=CCn1c[n+](CC(=O)c2ccc(Br)s2)c2ccccc21,101.0,-4.1,1,i,i,-3.4,45.2*,-27.2*
CN1CCN(c2nc3c(c(=O)[nH]c(=O)n3C)n2CCCSc2nnnn2-c2ccccc2)CC1,96.0,-7.5,1.1,i,6.59*,-7.5,47.3*,-49.4*
COc1ccc(-c2cn3ccccc3n2)cc1OC,99.0,-7.6,1,i,i,0.9,21.1*,-37.7*
Cn1c(=O)c2c(nc(CN3CCCCC3)n2CCc2ccccc2)n(C)c1=O,103.0,-3.9,1.1,i,12.3*,-8.9,47.4*,i
Cc1cc(C)c2c(n1)nn1c(NCCOCCO)cc(C)nc21,97.0,-19.8,1,i,8.53*,-1.6,74.9*,-62.5*
COC1=C(Nc2ccccc2)C(=O)c2ccccc2C1=O,97.0,15.4,0.8,i,i,17.2,34.7*,-57.5*
Cc1cc(N2CCOCC2)nc2ccc(NC(=S)NCCC(C)C)cc12,87.0,.,.,i,i,.,19.2*,-25.3*
C[n+]1ccc(C(=O)N/N=C/c2ccco2)cc1,102.0,-43.0,0.9,i,7.12*,6.0,63.6*,-53.9*
CC(=O)NC(c1ccc(F)c(F)c1)c1nc(-c2cc3ccccc3o2)cs1 (configuration not stated),95.0,.,.,.,.,.,.,.
CCOC(=O)c1c(-c2cccc([N+](=O)[O-])c2)csc1N,94.0,-6.9,1,i,i,-0.3,.,.

# Screening results deposited in PubChem by several laboratories.
